From paper PMC9890663 (RSC Advances, 2023)
Converted amounts (≈) assume the structure as drawn. “And” between values parts separate entries of the source, which are not always exact repeats. Equal entries are not always repeated. Where two headings read alike, the source gives them in different places.

Experiments:
[1] = test system: calf thymus DNA (ct-DNA); details: DNA intercalator; cited from earlier work
[2] = test system: S. aureus ATCC 25923; assay: MIC, broth microdilution; type: cell-based; details: Staphylococcus aureus, ATCC25923, 24 h
In short: (§1)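 Broth microdilution. S. aureus ATCC 25923 followed CLSI M07-A8 at 5 × 10^5 cfu mL−1; Candida strains followed EUCAST yeast method v7.3.1 at 1 × 10^5 cfu mL−1. Test compound from a 50 mg mL−1 DMSO stock was tested from 500 μg mL−1 downward, with final DMSO <1% v/v. MIC was the lowest concentration inhibiting growth after 24 h at 37 °C, read on a plate reader.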

[3] = test system: P. aeruginosa PAO1; assay: MIC, broth microdilution; type: cell-based; details: Pseudomonas aeruginosa, PAO1, 24 h
[4] = test system: MRC-5 cells; assay: Antiproliferative activity, MTT assay; type: cell-based, human
[5] = test system: C. albicans ATCC 10231; assay: MIC, broth microdilution; type: cell-based; details: Candida albicans, ATCC10231, 24 h
In short: as §1

[6] = test system: C. albicans ATCC 10231; assay: Inhibition of hyphae formation on Spider medium; type: cell-based, Candida albicans; details: 0.5 × MIC, vs DMSO control
[7] = test system: C. albicans; details: cited from earlier work
[8] = test system: C. albicans ATCC 10231; assay: Biofilm formation assay, crystal violet staining; type: cell-based, Candida albicans; details: MIC of the complexes applied
In short: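 Candida albicans ATCC 10231 biofilm assay, starting inoculum 1 × 10^6 cfu mL−1. Test compound was applied as two-fold serial dilutions from 3.5 down to 0.05 μg mL−1, then incubated 48 h at 37 °C. Adherent biomass was stained with crystal violet and read at 590.0 nm. The assay was repeated three times.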

[9] = molecular target: bovine serum albumin (BSA) (Bos taurus, UniProt P02769); assay: BSA fluorescence emission quenching; type: binding
In short: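 Tryptophan fluorescence quenching of 5 μM BSA in PBS pH 7.4, titrated with test compound (DMSO stock) up to 130 μM. Excitation was 290.0 nm and spectra were recorded at 295.0–500.0 nm, with quenching monitored at 365.0 nm. Ksv came from a Stern–Volmer plot, and Kq from Ksv with τ0 of 10^-8 s. KA and binding-site number n came from a log(F0−F)/F vs log[complex] plot.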

[10] = test system: Chromobacterium violaceum CV026; assay: Anti-quorum sensing disc assay, violacein production; type: cell-based; details: 100 μg per disc
In short: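 Agar-overlay disc assay. Inocula were grown overnight in LB at 30 °C and 180 rpm, with antibiotic for CV026. 50.0 μL of culture was seeded into 0.3% semi-solid LB agar and overlaid on LB plates. CV026 received N-hexanoyl-L-homoserine lactone (final 5.0 μM); S. marcescens ATCC 27117 received no autoinducer. Compound was placed on sterile discs and plates incubated overnight at 30 °C. Pigment inhibition was scored as white halo width (mm), distinct from growth-clearance zones.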

[11] = test system: calf thymus DNA (ct-DNA); assay: Competitive EthBr-ct-DNA fluorescence emission study; type: binding
In short: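 Ethidium bromide displacement on calf thymus DNA in PBS pH 7.4, with ct-DNA quantified by A260 (ε 6.6 × 10^3 M−1 cm−1). [DNA]/[EthBr] was held at 10 while test compound (10 mM DMSO stock) was increased. Excitation was 545.0 nm, emission 550.0–750.0 nm. Ksv and Kq (τ0 10^-8 s) came from the Stern–Volmer equation; KA and n from a log(F0−F)/F vs log[complex] plot.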

bovine serum albumin (BSA), sequence (P02769 25-607): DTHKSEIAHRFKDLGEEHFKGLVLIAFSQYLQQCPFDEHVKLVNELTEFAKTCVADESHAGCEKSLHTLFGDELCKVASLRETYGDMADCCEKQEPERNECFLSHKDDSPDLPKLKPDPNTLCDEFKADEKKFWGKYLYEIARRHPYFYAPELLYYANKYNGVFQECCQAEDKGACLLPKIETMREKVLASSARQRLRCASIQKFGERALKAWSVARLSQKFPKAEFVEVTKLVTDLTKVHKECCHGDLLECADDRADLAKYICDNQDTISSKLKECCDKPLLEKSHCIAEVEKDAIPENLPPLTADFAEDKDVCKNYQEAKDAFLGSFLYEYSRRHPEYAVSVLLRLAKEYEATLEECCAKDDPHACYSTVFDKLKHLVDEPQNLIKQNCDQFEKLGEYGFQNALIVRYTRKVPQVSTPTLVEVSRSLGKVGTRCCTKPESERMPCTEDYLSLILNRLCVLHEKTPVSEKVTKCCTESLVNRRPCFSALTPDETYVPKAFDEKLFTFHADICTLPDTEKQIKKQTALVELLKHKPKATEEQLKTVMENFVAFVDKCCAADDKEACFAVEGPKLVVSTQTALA

Compound: C[n+]1c2ccccc2c(-c2c3ccccc3[n+](C)c3ccccc23)c2ccccc21 [lucigenin]
- Hypochromism [1]: 50%

Compound: COC(=O)c1cnc(-c2cnccn2)cc1C(=O)OC [py-2pz, dimethyl 6-(pyrazine-2-yl)pyridine-3,4-dicarboxylate]
- MIC [2]: > 1830 µM and > 500 µg/mL
- MIC [3]: > 1830 µM and > 500 µg/mL
- IC50 ([4]; Homo sapiens, MRC5, 48 h, MRC-5, 48 h treatment): 120 µg/mL (≈ 439 µM)
- MIC [5]: > 1830 µM and > 500 µg/mL
- C. albicans hyphae formation [6]: did not show a potency to inhibit C. albicans filamentous growth

Compound: [CuCl2(py-2metz)]n
- MIC [7]: 31.25 µg/mL

Compound: {[Ag(NO3)(py-2pz)]·0.5H2O}n [Complex 4]
- percentage of the formed C. albicans biofilms [8]: 62%
- fold less toxic against MRC-5 than AgSD [4]: 1.7 fold
- Hypochromism ([9]; BSA fluorescence at 365.0 nm): 60.5%
- K sv ([9]; Stern-Volmer constant, BSA 5 μM, PBS pH 7.4): (2.10 ± 0.02) × 10^4 M^−1
- K A ([9]; binding constant, BSA): 21500 M⁻¹
- K q ([9]; quenching rate constant, BSA): 2.1e+12 M⁻¹ s⁻¹
- clear zones of inhibition (antibacterial effect) [10]: 5 mm
- Hypochromism ([11]; EthBr-ct-DNA fluorescence): 15.4%
- K sv ([11]; Stern-Volmer constant, EthBr-ct-DNA, PBS pH 7.4): (1.14 ± 0.01) × 10^3 M^−1
- K A ([11]; binding constant, ct-DNA): 2000 M⁻¹
- K q ([11]; quenching constant, EthBr-ct-DNA): 1.14e+11 M⁻¹ s⁻¹
